Published values gathered from unrelated publications.
Lines come from different studies, so protocols differ.
Target: RAC-beta serine/threonine-protein kinase (AKT2, Homo sapiens, UniProt P31751)

The remaining signal of O=c1[nH]c2ccccc2n1C1CCN(Cc2ccc(-c3[nH]c4cc5ncnc5cc4nc3-c3ccccc3)cc2)CC1 is reported as 96.8% (cell-free assay; 0.5 µM).
With COc1ncccc1-c1cnn2ccc(N3CCN(C(=O)OC(C)C)CC3)nc12 the remaining binding was 98% (binding, competition with immobilised ligand; 1 µM).
Cn1cc(-c2cccc(N3CCc4c(sc5c4CC(C)(C)C5)C3=O)c2CO)cc(Nc2ccncn2)c1=O gave an inhibition of 2% (enzyme activity, inhibitor; 1 µM).
Cc1nn(C)cc1-c1nc2c(N3CCN(Cc4ccc(Cl)cc4)CC3)c(Cl)cnc2[nH]1 has a remaining binding of 100% (binding, competition with immobilised ligand; 1 µM).
N#CC1(c2ccccn2)CCN(Cc2cc(C(=O)O)c(=O)n3ccccc23)CC1 has a remaining binding of 73% (cell-free assay, competition with immobilised ligand; 1 µM).
For Nc1ncc(-c2nc(N3CCOCC3)nc(N3CCOCC3)n2)c(C(F)F)n1, the remaining binding was 100% (binding, competition with immobilised ligand; 10 µM).
With Cn1cc(-c2cc(F)cc(N3CCn4c(cc5c4CCCC5)C3=O)c2CO)cc(Nc2ccc(N3CCN(C4COC4)CC3)cn2)c1=O the inhibition was 9% (enzyme activity, inhibitor; 0.1 µM).
The remaining activity of CC(C)(C)c1cc(C=C(C#N)C#N)cc(Br)c1O is reported as 97.7% (enzyme activity, inhibitor; 0.5 µM).
Cn1cncc1[C@@](O)(COc1ccc(C#N)cc1-c1ccc(OC(F)(F)F)cc1)c1ccc(C#N)cc1 gave a remaining binding of 78% (cell-free assay, competition with immobilised ligand; 1 µM).
C#Cc1n[nH]c2c(-c3cn(C(C)c4ccccn4)c(=O)[nH]c3=O)cc(F)cc12 (centres unmarked) has an inhibition of 2% (enzyme activity, inhibitor; 1 µM).
For COc1cc(Nc2ncc(F)c(Nc3ccc4c(n3)NC(=O)C(C)(C)O4)n2)cc(OC)c1OC, the inhibition was 0% (binding; 10 µM).
